Measurements taken from ChEMBL document CHEMBL1151787, “Salicylanilides: selective inhibitors of interleukin-12p40 production” (Bioorg Med Chem, 2008).
The source made the active and inactive calls. No cut-off for these calls is given here.

Key:
[1] = Inhibition of CD40L, IFN-gamma and IL18 mixture-induced IL12p40 production in mouse DC-B cells after 18 to 24 hrs by fluorescence immunoassay; type: functional, cell-based
Procedure, shortened: (§1)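 DC-B cells grown in GM-CSF (20 ng/mL) medium and passaged every 48 h. Cells were mixed with compound in low-serum assay medium (0.4% DMSO) and stimulated with murine CD40L 2 ng/mL, IL-18 40 ng/mL and IFN-gamma 20 ng/mL (final). Incubation was 18–24 h at 37 °C, 5% CO2. Supernatant IL-12p40 or IL-6 was measured by europium sandwich immunoassay (biotinylated detection antibody, Eu-streptavidin, 615 nm). Ten concentrations were tested, in triplicate, and results were expressed as percent of control versus concentration.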

[2] = Inhibition of CD40L, IFN-gamma and IL18 mixture-induced IL6 production in mouse DC-B cells after 18 to 24 hrs by fluorescence immunoassay; type: functional, cell-based; procedure, shortened: as §1
[3] = Cytotoxicity against CD40L, IFN-gamma and IL18 mixture-stimulated mouse DC-B cells at <100 nM after 18 hrs by CellTiter-Glo assay; type: cell-based
Procedure, shortened: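 Murine dendritic cell line DC-B treated with test compound, then stimulated as in the cytokine assay (mouse CD40L, IL-18, IFN-gamma) and incubated 18 h. CellTiter-Glo reagent added in volume equal to the culture. Plates shaken 2 min to lyse cells, then left 10 min without shaking. Luminescence read on a microplate reader.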

[4] = species: Mus musculus; test: Inhibition of CD40L, IFN-gamma and IL18 mixture-induced IL12p40 production in mouse DC-B cells at 10 uM after 18 to 24 hrs by fluorescence immunoassay; type: functional, cell-based

Row | Compound | IC50 [1] [nM] | IC50 [2] [nM] | Activity [3] | Activity [4]
1 | O=C(O)CN(C(=O)c1ccccc1O)c1cc(Cl)cc(Cl)c1 | > 10000 | > 10000 | Non-toxic | –
2 | O=C(Nc1cc(Cl)cc(Cl)c1)c1ccccc1NS(=O)(=O)c1ccc(Cl)c([N+](=O)[O-])c1 | 240 | 220 | Non-toxic | –
3 | Cc1cc(C)cc(NC(=O)c2ccccc2O)c1 | > 10000 | > 10000 | Non-toxic | –
4 | O=C(Nc1ccccn1)c1ccccc1O | > 10000 | > 10000 | Non-toxic | –
5 | O=C(Nc1cc(Cl)cc(Cl)c1)c1ccccc1O | 13 | > 10000 | Non-toxic | –
6 | O=C(Nc1cc(Cl)cc(Cl)c1)c1ccc([N+](=O)[O-])cc1O | 320 | 250 | Non-toxic | –
7 | O=C(Nc1cc(C(F)(F)F)cc(C(F)(F)F)c1)c1ccccc1O | 120 | 740 | Non-toxic | –
8 | O=C1c2cccc(O)c2C(=O)N1c1cc(Cl)cc(Cl)c1 | > 10000 | > 10000 | Non-toxic | –
9 | O=C(Nc1cc(Cl)cc(Cl)c1)c1ccccc1OCc1ccccc1 | > 10000 | > 10000 | Non-toxic | inactive
10 | O=C(Nc1cc(C(F)(F)F)ccc1Cl)c1ccccc1O | 200 | 1800 | Non-toxic | –
11 | O=c1oc2cc(Cl)ccc2c(=O)n1-c1cc(C(F)(F)F)cc(C(F)(F)F)c1 | 280 | 350 | Non-toxic | –

Second part, led by results:

Row | IC50 [1] [nM] | IC50 [2] [nM] | Compound | Activity [3] | Activity [4]
12 | 2700 | 1700 | Oc1ccc(Br)cc1CNc1cc(Cl)cc(Cl)c1 | Non-toxic | –
13 | 130 | 130 | O=C(Nc1ccc(Cl)c(Cl)c1)c1cc(Cl)ccc1O | Non-toxic | –
14 | > 10000 | > 10000 | O=C(Nc1ccc(O)cc1)c1ccccc1O [OSALMID] | Non-toxic | –
15 | > 10000 | > 10000 | CN(C(=O)c1ccccc1O)c1cc(Cl)cc(Cl)c1 | Non-toxic | –
16 | 13 | 300 | O=C(Nc1cc(Cl)cc(Cl)c1)c1cc(Br)ccc1O | Non-toxic | –
17 | 410 | 170 | O=C(Nc1cc(Cl)cc(Cl)c1)c1cc([N+](=O)[O-])ccc1O | Non-toxic | –
18 | 74 | 640 | O=C(Nc1cc(Cl)c(Cl)cc1Cl)c1cc(Br)ccc1O | Non-toxic | –
19 | 5100 | > 10000 | O=C(Nc1cccc(Cl)c1)c1ccccc1O | Non-toxic | –
20 | 45 | > 10000 | O=C(Nc1cc(Cl)c(Cl)cc1Cl)c1ccccc1O | Non-toxic | –
